We go through 15 molecules from publication PMC3987869 (Journal of medicinal chemistry, 2013).

In series [1] the test system is mouse brain membrane SH enzymes. In kind it is biochemical. The following applies: FP-Rh; for Off-targets (1 μM): 1 μM compound; for Off-targets (10 μM): 10 μM compound. Put shortly: (§1)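 Mouse brain membrane fraction was prepared by Dounce homogenisation in PBS pH 7.5, a 1,400 × g spin, then a 100,000 × g pellet (45 min). Membranes at 1 mg/mL were preincubated with test compound for 30 min at 37 °C, then labelled with FP-rhodamine (1 μM final, 30 min, 37 °C). Samples were quenched in SDS-PAGE loading buffer, run on 10% SDS-PAGE and scanned for in-gel fluorescence.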

The target of series [2] is T1, mouse brain membrane SH enzymes (Mus musculus, UniProt O08914).
T1 sequence (O08914 1-579): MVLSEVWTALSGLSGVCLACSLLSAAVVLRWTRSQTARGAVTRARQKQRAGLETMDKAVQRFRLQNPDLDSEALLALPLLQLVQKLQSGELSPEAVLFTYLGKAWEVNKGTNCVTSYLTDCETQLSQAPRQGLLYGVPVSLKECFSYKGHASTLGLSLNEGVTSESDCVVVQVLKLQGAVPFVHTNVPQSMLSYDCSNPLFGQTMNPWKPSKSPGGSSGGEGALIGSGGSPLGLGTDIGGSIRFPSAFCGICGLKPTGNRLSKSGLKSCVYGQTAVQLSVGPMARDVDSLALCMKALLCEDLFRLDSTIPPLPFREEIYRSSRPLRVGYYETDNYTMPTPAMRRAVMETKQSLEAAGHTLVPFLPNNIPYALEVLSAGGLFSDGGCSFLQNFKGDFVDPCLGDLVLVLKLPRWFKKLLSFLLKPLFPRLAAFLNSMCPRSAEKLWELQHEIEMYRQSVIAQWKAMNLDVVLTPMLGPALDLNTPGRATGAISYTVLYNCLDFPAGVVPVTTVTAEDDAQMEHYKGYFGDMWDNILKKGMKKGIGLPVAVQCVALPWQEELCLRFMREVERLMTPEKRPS
Type of series: biochemical. The following applies: competitive ABPP, FP-Rh. Put shortly: as §1

Series [3] deals with T2, Neuro2A membrane proteome (Mus musculus, UniProt Q8R2Y0).
T2 sequence (Q8R2Y0 1-336): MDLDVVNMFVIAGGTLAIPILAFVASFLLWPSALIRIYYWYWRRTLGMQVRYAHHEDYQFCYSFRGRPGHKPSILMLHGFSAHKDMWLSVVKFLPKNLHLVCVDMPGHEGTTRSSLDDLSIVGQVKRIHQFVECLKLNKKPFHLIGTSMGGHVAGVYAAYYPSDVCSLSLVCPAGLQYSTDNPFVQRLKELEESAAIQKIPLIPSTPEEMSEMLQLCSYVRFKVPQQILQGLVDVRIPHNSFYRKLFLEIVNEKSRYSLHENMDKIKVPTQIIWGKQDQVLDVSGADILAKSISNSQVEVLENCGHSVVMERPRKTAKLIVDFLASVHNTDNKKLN
In words: click chemistry-ABPP of Neuro2A cells treated in situ with compound 2. In kind it is cell-based. Conditions: Neuro2A cells 1 hr, click with azide-Rh.

Series [4] concerns Neuro2A membrane proteome. The description is as above. Type of series: cell-based, mouse. Conditions: Neuro2A cells 1 hr, click with azide-Rh.
Another series has as its target T3, endogenous ABHD6 (Mus musculus, UniProt Q8R2Y0).
T3 sequence (Q8R2Y0 1-336): T2 sequence (Q8R2Y0 1-336)
In words: gel-based competitive ABPP. Type of series: biochemical. Conditions: versus compound 1.

Series [5] concerns the target T4, ABHD6 (Mus musculus, UniProt Q8R2Y0).
T4 sequence (Q8R2Y0 1-336): T2 sequence (Q8R2Y0 1-336)
Nature of the series: in situ ABHD6 inhibition in Neuro2A cells, gel-based competitive ABPP. In kind it is cell-based. The following applies: for fold more potent in situ compared to compound 1: versus compound 1; for potency and selectivity in cells: abstract statement.

In series [6] the test system is other SHs detected in Neuro2A cells. In words: ABPP-SILAC of Neuro2A cells treated in situ: other serine hydrolases. Conditions: 3 nM, 4 hr. Type of series: cell-based, mouse. The method in brief: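 Neuro2A cells were grown 10 passages in light or heavy (13C/15N Arg and Lys) SILAC DMEM with 10% dialyzed FCS and 2 mM L-glutamine. Heavy cells received test compound and light cells DMSO (4 hr, 37 °C). Soluble and membrane proteomes (2.0 mg/mL) were labeled with 10 μM FP-biotin (2 hr, 25 °C), mixed 1:1, avidin-enriched, trypsin-digested on bead (12 hr, 37 °C) and analysed by LC-MS/MS. Heavy/light ratios were taken from ≥3 unique peptides per enzyme.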

Series [7] has as its target T4, ABHD6. In words: in vivo ABHD6 inhibition in mouse liver, gel-based competitive ABPP. Conditions: 4 hr; for liver ABHD6 inhibition at 1 mg kg^-1: i.p., 1 mg kg^-1, HT-01 gels.
Series [8] concerns the target T4, ABHD6. In words: in vivo ABHD6 inhibition in mouse brain, gel-based competitive ABPP. The following applies: for brain ABHD6 inhibition: 1 mg kg^-1 (20: all doses tested, 0.1-1 mg kg^-1).
Series [9] concerns the target T5, other brain and liver SHs (CES1, FAAH) (Mus musculus, UniProt O08914).
T5 sequence (O08914 1-579): T1 sequence (O08914 1-579)
Type of series: in vivo. The following applies: for lowest oral dose with cross-reactivity with FAAH in the brain: oral gavage. Put shortly: (§2)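 Mice were dosed i.p. in 18:1:1 saline/ethanol/PEG40 (10 μL g-1) or by oral gavage in PEG300 (4 μL g-1). After 4 hr they were anaesthetised with isoflurane and killed by cervical dislocation. Brain and liver were Dounce-homogenised in PBS pH 7.5, and membrane fractions (100,000 × g pellet) were labelled with FP-rhodamine or HT-01 (1 μM, 30 min, 37 °C). Readout was SDS-PAGE with in-gel fluorescence.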

The subject of series [10] is other brain and liver SHs (CES1, FAAH). Type of series: in vivo. The following applies: mouse, i.p., 4 hr, FP-Rh gels. The method in brief: as §2
In series [11] the target is T4, ABHD6. Conditions: negligible cross-reactivity with FAAH; cited from earlier work.
[12] abbreviates: Table 1, mouse brain membrane proteome.

“Also recorded” adds a separate entry of the source. Where two headings read alike, the source gives them in different places. Some results are limits rather than exact numbers.

Regarding `O=C(N1CCCCC1c1ccccc1)n1cc(-c2ccc(-c3ccc(CO)cc3)cc2)nn1` (centres unmarked) [Compound 10], the “Off-targets (1 μM)” value in series [1] (mouse brain SHs) is reported as “none”. Also, in series [1] (Table 2, mouse brain SHs), the “Off-targets (10 μM)” value was “FAAH, LYPLA1, LYPLA2”.

Turning to `C#CCOCCCc1ccc(C2CCCCN2C(=O)n2cc(-c3ccc(-c4ccc(OC)cc4)cc3)nn2)cc1` (centres unmarked) [Compound 2], the “concentrations cross-reactive with FAAH in mouse brain proteome” value in series [2] was in the range of 0.4 to 10 µM. In addition, the “lowest concentration at which the ∼35 kDa target (ABHD6) was detected” value in series [3] was 10 nM. Besides, in [4], the “concentrations with limited cross-reactivity (60 kDa protein, likely FAAH)” value lay in the range of 80 to 600 nM.

Consider `O=C(c1cccc(-c2ccc(-c3cn(C(=O)N4CCCCC4c4ccccc4)nn3)cc2)c1)N1CCCCC1` (centres unmarked) [Compound 11, (2-Phenylpiperidin-1-yl)(4-(3′-(piperidine-1-carbonyl)-[1,1′-biphenyl]-4-yl)-1H-1,2,3-triazol-1-yl)methanone], for which the “fold more potent in vitro compared to compound 1” value (shortened to “fold more potent in vitro”) at endogenous ABHD6 is listed as roughly 10 fold. In [1] (mouse brain SHs), the “Off-targets (1 μM)” value is “none”. In [1] (Table 2, mouse brain SHs), the “Off-targets (10 μM)” value was “LYPLA1, LYPLA2”. In addition, the “fold more potent in situ compared to compound 1” value (“fold more potent in situ” for short) at ABHD6 [5] was roughly 5 fold. Moreover, the “cross-reactivity against the ∼50 other SHs (ABPP-SILAC)” value (shortened to “cross-reactivity … (ABPP-SILAC)”) in series [6] is given as less than 50%. The “doses giving near-complete blockade of ABHD6 in the liver (i.p.)” value at ABHD6 [7] was 5 to 10 mg/kg. Moreover, the “dose to completely block ABHD6 in the brain (i.p.)” value on ABHD6 [8] (i.p., 4 hr) is recorded as roughly 40 mg/kg. Moreover, the inhibition (as a rule, the percentage by which the read-out fell short of the control) at 20 mg/kg on ABHD6 [8] (ip, read-out: brain ABHD6 inhibition at 20 mg kg^-1) was greater than 70%. Besides, the “dose producing complete blockade of brain ABHD6 (p.o.)” value on ABHD6 [8] (p.o., PEG300, 4 hr) is 40 mg/kg. Besides, the “cross-reactivity with FAAH in brain in vivo” value in series [9] (i.p., 1-40 mg kg^-1, 4 hr) is “negligible”.

Consider `O=C(O)c1cccc(-c2ccc(-c3cn(C(=O)N4CCCCC4CCc4ccccc4)nn3)cc2)c1` (centres unmarked) [Compound 22], for which, in series [1] (mouse brain SHs), the “Off-targets (1 μM)” value is reported as “none”. The “Off-targets (10 μM)” value in [1] (Table 2, mouse brain SHs) is “FAAH”.

For the molecule `COc1ccccc1-c1ccc(-c2cn(C(=O)N3CCCCC3c3ccccc3)nn2)cc1` (centres unmarked) [Compound 6], the “Off-targets (10 μM)” value in series [1] (setting [12]) was “FAAH, MGLL”.

Regarding `O=C(O)c1cccc(-c2ccc(-c3cn(C(=O)N4CCCCC4Cc4ccccc4)nn3)cc2)c1` (centres unmarked) [Compound 20, 4′-(1-(2-Benzylpiperidine-1-carbonyl)-1H-1,2,3-triazol-4-yl)-[1,1′-biphenyl]-3-carboxylic acid], at endogenous ABHD6, the “fold more potent in vitro” value is recorded as roughly 10 fold. In addition, in series [1] (mouse brain SHs), the “Off-targets (1 μM)” value is on record as “none”. In addition, the “Off-targets (10 μM)” value in series [1] (Table 2, mouse brain SHs) is given as “FAAH, DAGLβ”. On ABHD6 [5], the “potency and selectivity in cells” value is less than 5 nM; the “fold more potent in situ” value is listed as roughly 5 fold. The “cross-reactivity … (ABPP-SILAC)” value in series [6] was less than 50%. Besides, the “liver ABHD6 inhibition at 1 mg kg^-1” value on ABHD6 [7] is recorded as “near-complete blockade; also recorded: near-complete inactivation”. Further, on ABHD6 [8] (i.p., 4 hr), the “brain ABHD6 inhibition” value is on record as “negligible inhibition”. For the same molecule, the “lowest oral dose with cross-reactivity with FAAH in the brain” value in series [9] was found to be 10 mg/kg.

As for `COc1ccccc1-c1ccc(-c2cn(C(=O)N3CCCCC3Cc3ccccc3)nn2)cc1` (centres unmarked) [Compound 3], the “Off-targets (10 μM)” value in series [1] (setting [12]) is “MGLL”.

For `O=C(c1ccc(-c2ccc(-c3cn(C(=O)N4CCCCC4Cc4ccccc4)nn3)cc2)cc1)N1CCCCC1` (centres unmarked) [Compound 5], the “Off-targets (10 μM)” value in series [1] (setting [12]) is “none”.

Turning to `O=C(N1CCCCC1c1ccccc1)n1cc(-c2ccc(-c3cccc(CO)c3)cc2)nn1` (centres unmarked) [Compound 9, (4-(3′-(Hydroxymethyl)-[1,1′-biphenyl]-4-yl)-1H-1,2,3-triazol-1-yl)(2-phenylpiperidin-1-yl)methanone], the “fold more potent in vitro” value on endogenous ABHD6 is roughly 10 fold. In addition, the “Off-targets (1 μM)” value in series [1] (mouse brain SHs) is recorded as “none”. Further, the “Off-targets (10 μM)” value in series [1] (Table 2, mouse brain SHs) is “FAAH, LYPLA1, LYPLA2”. Also, on ABHD6 [5], the “potency and selectivity in cells” value is given as less than 5 nM; the “fold more potent in situ” value is on record as roughly 5 fold. In addition, the “cross-reactivity … (ABPP-SILAC)” value in series [6] was less than 50%. For the same molecule, at ABHD6 [7], the “liver ABHD6 inhibition at 1 mg kg^-1” value was “near-complete blockade; also recorded: near-complete inactivation”. The “brain ABHD6 inhibition” value at ABHD6 [8] (i.p., 4 hr) is “completely inactivated; also recorded: near-complete inactivation”. For the same molecule, the “lowest oral dose with cross-reactivity with FAAH in the brain” value in [9] was 10 mg/kg. Further, in series [10], the “inhibition of off-target carboxylesterase-1 (CES1) in vivo” value is given as “inhibited”.

Turning to `O=C(N1CCCCC1c1ccccc1)n1cc(-c2ccc(-c3ccccc3CO)cc2)nn1` (centres unmarked) [Compound 8], in [1] (mouse brain SHs), the “Off-targets (1 μM)” value is “none”. Also, the “Off-targets (10 μM)” value in [1] (Table 2, mouse brain SHs) is listed as “FAAH, LYPLA1, LYPLA2”.

In the case of `O=C(c1ccc(-c2ccc(-c3cn(C(=O)N4CCCCC4c4ccccc4)nn3)cc2)cc1)N1CCCCC1` (centres unmarked) [Compound 12], the “Off-targets (1 μM)” value in [1] (mouse brain SHs) was “none”. Moreover, in [1] (Table 2, mouse brain SHs), the “Off-targets (10 μM)” value is recorded as “LYPLA1, LYPLA2”.

Take `O=C(O)c1cccc(-c2ccc(-c3cn(C(=O)N4CCCCC4c4ccccc4)nn3)cc2)c1` (centres unmarked) [Compound 21]: in series [1] (mouse brain SHs), the “Off-targets (1 μM)” value is “APEH, LYPLA1, and LYPLA2”. In addition, in series [1] (Table 2, mouse brain SHs), the “Off-targets (10 μM)” value is “FAAH, APEH, LYPLA1, LYPLA2”.

Turning to `COc1ccc(-c2ccc(-c3cn(C(=O)N4CCCCC4c4ccccc4)nn3)cc2)cc1` (centres unmarked) [Compound 1], the “Off-targets (10 μM)” value in series [1] (setting [12]) is given as “FAAH”. Also, at ABHD6 [11], the “concentration that completely inactivates ABHD6 in living cells” value is given as 25 nM.

For the molecule `NC(=O)c1ccc(-c2ccc(-c3cn(C(=O)N4CCCCC4c4ccccc4)nn3)cc2)cc1` (centres unmarked) [Compound 13], the “Off-targets (1 μM)” value in series [1] (mouse brain SHs) was “none”. In addition, in series [1] (Table 2, mouse brain SHs), the “Off-targets (10 μM)” value is given as “FAAH, LYPLA1, LYPLA2”.

For the molecule `O=C(N1CCCCC1Cc1ccccc1)n1cc(-c2ccc(-c3cccc(CO)c3)cc2)nn1` (centres unmarked) [Compound 4], the “Off-targets (10 μM)” value in [1] (setting [12]) is given as “none”.
